From ChEMBL document CHEMBL1759861, “Synthesis of 9-substituted derivatives of berberine as anti-HIV agents” (Eur J Med Chem, 2011)
Values belong to the molecule of their own block, whether it stands above or below them.

Experiments:
[1] = system: Human immunodeficiency virus 1; experiment: Antiviral activity against 0.05 MOI Human immunodeficiency virus 1 NL4.3 infected in human CEM cells expressing green fluorescent protein assessed as p24 antigen production at 2.24 uM measured 7 days post infection by ELISA; assay type: functional; settings: Human immunodeficiency virus 1, NL4.3, CCRF-CEM, 168 h
Outline: (§1)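 CD4+ T-cell line CEM-GFP infected with HIV-1 NL4.3 at MOI 0.05, monitored by GFP under the microscope. Each sample tested at a single concentration, its highest noncytotoxic concentration, for up to 7 days post infection. Day-7 culture supernatant assayed for virus by p24 antigen capture ELISA; % inhibition of replication reported. AZT positive control.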

[2] = system: Human immunodeficiency virus 1; experiment: Antiviral activity against 0.05 MOI Human immunodeficiency virus 1 NL4.3 infected in human CEM cells expressing green fluorescent protein assessed as p24 antigen production at 0.02 uM measured 7 days post infection by ELISA; assay type: functional; settings: Human immunodeficiency virus 1, NL4.3, CCRF-CEM, 168 h; outline: as §1
[3] = system: Human immunodeficiency virus 1; experiment: Antiviral activity against 0.05 MOI Human immunodeficiency virus 1 NL4.3 infected in human CEM cells expressing green fluorescent protein assessed as p24 antigen production at 1.03 uM measured 7 days post infection by ELISA; assay type: functional; settings: Human immunodeficiency virus 1, NL4.3, CCRF-CEM, 168 h; outline: as §1
[4] = system: Human immunodeficiency virus 1; experiment: Antiviral activity against 0.05 MOI Human immunodeficiency virus 1 NL4.3 infected in human CEM cells expressing green fluorescent protein assessed as p24 antigen production at 1.05 uM measured 7 days post infection by ELISA; assay type: functional; settings: Human immunodeficiency virus 1, NL4.3, CCRF-CEM, 168 h; outline: as §1
[5] = Cytotoxicity against human CEM cells expressing green fluorescent protein after 48 hrs by MTT assay; assay type: cell-based, CCRF-CEM
Outline: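 Uninfected CEM-GFP cells seeded at 2×10^4 cells/well with samples at several concentrations, untreated and vehicle-treated controls, 48 h. MTT reagent (5 mg/ml stock) added, formazan solubilised, absorbance read at 540 nm. CC50 is the concentration giving 50% cytotoxicity.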

[6] = system: Human immunodeficiency virus 1; experiment: Antiviral activity against 0.05 MOI Human immunodeficiency virus 1 NL4.3 infected in human CEM cells expressing green fluorescent protein assessed as p24 antigen production measured 7 days post infection by ELISA; assay type: functional, organism-based; settings: Human immunodeficiency virus 1, NL4.3, CCRF-CEM, 168 h
Outline: (§2)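 CEM-GFP cells infected with HIV-1 NL4.3 (MOI 0.05) and cultured with samples over a concentration range up to 7 days post infection. p24 antigen capture ELISA on day-7 supernatant. EC50 is the concentration giving 50% inhibition of infected cells. Therapeutic index is CC50 in uninfected cells (MTT, 48 h) divided by EC50.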

[7] = Therapeutic index, ratio of CC50 for human CEM cells expressing green fluorescent protein to EC50 for Human immunodeficiency virus 1 NL4.3; assay type: cell-based, CCRF-CEM; settings: read-out: TI; outline: as §2
[8] = system: Human immunodeficiency virus 1; experiment: Antiviral activity against 0.05 MOI Human immunodeficiency virus 1 NL4.3 infected in human CEM cells expressing green fluorescent protein assessed as p24 antigen production at 4.32 uM measured 7 days post infection by ELISA; assay type: functional; settings: Human immunodeficiency virus 1, NL4.3, CCRF-CEM, 168 h; outline: as §1
[9] = target: Human immunodeficiency virus type 1 reverse transcriptase (Human immunodeficiency virus 1) (UniProt Q72547); experiment: Inhibition of Human immunodeficiency virus 1 NL4.3 reverse transcriptase activity at 20 ug/ml
[10] = target: Human immunodeficiency virus type 1 reverse transcriptase (Human immunodeficiency virus 1) (UniProt Q72547); experiment: Inhibition of Human immunodeficiency virus 1 NL4.3 reverse transcriptase activity at 200 ug/ml
Outline: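 HIV-1 RT inhibition measured with a colorimetric reverse transcriptase assay kit, following the manufacturer's protocol; nevirapine served as the positive control.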

[11] = system: Human immunodeficiency virus 1; experiment: Antiviral activity against 0.05 MOI Human immunodeficiency virus 1 NL4.3 infected in human CEM cells expressing green fluorescent protein assessed as p24 antigen production at 1.95 uM measured 7 days post infection by ELISA; assay type: functional; settings: Human immunodeficiency virus 1, NL4.3, CCRF-CEM, 168 h; outline: as §1
[12] = system: Human immunodeficiency virus 1; experiment: Antiviral activity against 0.05 MOI Human immunodeficiency virus 1 NL4.3 infected in human CEM cells expressing green fluorescent protein assessed as p24 antigen production at 0.29 uM measured 7 days post infection by ELISA; assay type: functional; settings: Human immunodeficiency virus 1, NL4.3, CCRF-CEM, 168 h; outline: as §1
[13] = system: Human immunodeficiency virus 1; experiment: Antiviral activity against 0.05 MOI Human immunodeficiency virus 1 NL4.3 infected in human CEM cells expressing green fluorescent protein assessed as p24 antigen production at 4.88 uM measured 7 days post infection by ELISA; assay type: functional; settings: Human immunodeficiency virus 1, NL4.3, CCRF-CEM, 168 h; outline: as §1
[14] = system: Human immunodeficiency virus 1; experiment: Antiviral activity against 0.05 MOI Human immunodeficiency virus 1 NL4.3 infected in human CEM cells expressing green fluorescent protein assessed as p24 antigen production at 4.62 uM measured 7 days post infection by ELISA; assay type: functional; settings: Human immunodeficiency virus 1, NL4.3, CCRF-CEM, 168 h; outline: as §1
[15] = system: Human immunodeficiency virus 1; experiment: Antiviral activity against 0.05 MOI Human immunodeficiency virus 1 NL4.3 infected in human CEM cells expressing green fluorescent protein assessed as p24 antigen production at 18.03 uM measured 7 days post infection by ELISA; assay type: functional; settings: Human immunodeficiency virus 1, NL4.3, CCRF-CEM, 168 h; outline: as §1
[16] = system: Human immunodeficiency virus 1; experiment: Antiviral activity against 0.05 MOI Human immunodeficiency virus 1 NL4.3 infected in human CEM cells expressing green fluorescent protein assessed as p24 antigen production at 2.10 uM measured 7 days post infection by ELISA; assay type: functional; settings: Human immunodeficiency virus 1, NL4.3, CCRF-CEM, 168 h; outline: as §1
[17] = system: Human immunodeficiency virus 1; experiment: Antiviral activity against 0.05 MOI Human immunodeficiency virus 1 NL4.3 infected in human CEM cells expressing green fluorescent protein assessed as p24 antigen production at 9.77 uM measured 7 days post infection by ELISA; assay type: functional; settings: Human immunodeficiency virus 1, NL4.3, CCRF-CEM, 168 h; outline: as §1
[18] = system: Human immunodeficiency virus 1; experiment: Antiviral activity against 0.05 MOI Human immunodeficiency virus 1 NL4.3 infected in human CEM cells expressing green fluorescent protein assessed as p24 antigen production at 5 uM measured 7 days post infection by ELISA; assay type: functional; settings: Human immunodeficiency virus 1, NL4.3, CCRF-CEM, 168 h; outline: as §1
[19] = system: Human immunodeficiency virus 1; experiment: Antiviral activity against 0.05 MOI Human immunodeficiency virus 1 NL4.3 infected in human CEM cells expressing green fluorescent protein assessed as p24 antigen production at 5.30 uM measured 7 days post infection by ELISA; assay type: functional; settings: Human immunodeficiency virus 1, NL4.3, CCRF-CEM, 168 h; outline: as §1
[20] = system: Human immunodeficiency virus 1; experiment: Antiviral activity against 0.05 MOI Human immunodeficiency virus 1 NL4.3 infected in human CEM cells expressing green fluorescent protein assessed as p24 antigen production at 21.65 uM measured 7 days post infection by ELISA; assay type: functional; settings: Human immunodeficiency virus 1, NL4.3, CCRF-CEM, 168 h; outline: as §1
[21] = system: Human immunodeficiency virus 1; experiment: Antiviral activity against 0.05 MOI Human immunodeficiency virus 1 NL4.3 infected in human CEM cells expressing green fluorescent protein assessed as p24 antigen production at 5.31 uM measured 7 days post infection by ELISA; assay type: functional; settings: Human immunodeficiency virus 1, NL4.3, CCRF-CEM, 168 h; outline: as §1
[22] = system: Human immunodeficiency virus 1; experiment: Antiviral activity against 0.05 MOI Human immunodeficiency virus 1 NL4.3 infected in human CEM cells expressing green fluorescent protein assessed as p24 antigen production at 4.69 uM measured 7 days post infection by ELISA; assay type: functional; settings: Human immunodeficiency virus 1, NL4.3, CCRF-CEM, 168 h; outline: as §1
[23] = system: Human immunodeficiency virus 1; experiment: Antiviral activity against 0.05 MOI Human immunodeficiency virus 1 NL4.3 infected in human CEM cells expressing green fluorescent protein assessed as p24 antigen production at 15.52 uM measured 7 days post infection by ELISA; assay type: functional; settings: Human immunodeficiency virus 1, NL4.3, CCRF-CEM, 168 h; outline: as §1

SMILES: COc1ccc2cc3[n+](cc2c1OC(=O)Cc1cccs1)CCc1cc2c(cc1-3)OCO2
- inhibition at 2.24 µM [1]: 0%

SMILES: COc1ccc(C(=O)Oc2c(OC)ccc3cc4[n+](cc23)CCc2cc3c(cc2-4)OCO3)cc1
- inhibition at 0.02 µM [2]: 44.3%

SMILES: COc1ccc2cc3[n+](cc2c1OC(=O)C12CC4CC(CC(C4)C1)C2)CCc1cc2c(cc1-3)OCO2
- inhibition at 1.03 µM [3]: 64.2%

SMILES: COc1ccc2cc3[n+](cc2c1OC(=O)c1cccc2ccccc12)CCc1cc2c(cc1-3)OCO2
- inhibition at 1.05 µM [4]: 0%

SMILES: COc1ccc2cc3[n+](cc2c1OC(=O)c1ccc(F)cc1F)CCc1cc2c(cc1-3)OCO2
- CC50 at 48 h [5]: 57100 nM
- EC50 [6]: 950 nM
- selectivity ratio [7]: 60.1
- inhibition at 4.32 µM [8]: 71.7%
- inhibition [9]: 99%

- inhibition [10]: 25%
SMILES: COc1cc2c(cc1OC)[C@@H]1Cc3ccc(OC)c(OC)c3CN1CC2

SMILES: COc1ccc2cc3[n+](cc2c1OC(=O)c1c(F)cccc1C(F)(F)F)CCc1cc2c(cc1-3)OCO2
- inhibition at 1.95 µM [11]: 0%

SMILES: COc1ccc2cc3[n+](cc2c1OC)CCc1cc2c(cc1-3)OCO2 [BERBERINE CHLORIDE]
- CC50 at 48 h [5]: 2090 nM
- EC50 [6]: 130 nM
- selectivity ratio [7]: 16.1
- inhibition at 0.29 µM [12]: 66%
- inhibition [9]: 94%

SMILES: COc1ccc2cc3[n+](cc2c1OC(=O)c1ccc(F)cc1C(F)(F)F)CCc1cc2c(cc1-3)OCO2
- inhibition at 4.88 µM [13]: 0%

SMILES: COc1ccc2cc3[n+](cc2c1OC(=O)c1cccs1)CCc1cc2c(cc1-3)OCO2
- CC50 at 48 h [5]: 91900 nM
- EC50 [6]: 1820 nM
- selectivity ratio [7]: 50.5
- inhibition at 4.62 µM [14]: 73.1%
- inhibition [9]: 99%

SMILES: COc1ccc2cc3[n+](cc2c1OC(=O)c1ccco1)CCc1cc2c(cc1-3)OCO2
- inhibition at 18.03 µM [15]: 22.6%

SMILES: COc1ccc2cc3[n+](cc2c1OC(=O)c1ccc2ccccc2c1)CCc1cc2c(cc1-3)OCO2
- inhibition at 2.1 µM [16]: 58.8%

SMILES: COc1ccc2cc3[n+](cc2c1OC(=O)c1ccc(C(F)(F)F)cc1F)CCc1cc2c(cc1-3)OCO2
- inhibition at 9.77 µM [17]: 23.4%

SMILES: Cc1cn([C@H]2C[C@H](N=[N+]=[N-])[C@@H](CO)O2)c(=O)[nH]c1=O [ZIDOVUDINE]
- EC50 [6]: 1050 nM
- inhibition at 5 µM [18]: 89.8%

SMILES: COc1ccc2cc3[n+](cc2c1OC(=O)c1ccc(F)c(C(F)(F)F)c1)CCc1cc2c(cc1-3)OCO2
- inhibition at 4.88 µM [13]: 0%

SMILES: COc1ccc2cc3[n+](cc2c1OC(=O)c1ccc(SC)cc1)CCc1cc2c(cc1-3)OCO2
- inhibition at 5.3 µM [19]: 0%

SMILES: COc1ccc2cc3[n+](cc2c1OC(=O)c1ccc(F)c(F)c1)CCc1cc2c(cc1-3)OCO2
- inhibition at 21.65 µM [20]: 0%

SMILES: COc1ccc2cc3[n+](cc2c1OC(=O)c1ccc2c(c1)OCO2)CCc1cc2c(cc1-3)OCO2
- inhibition at 5.31 µM [21]: 45.6%

SMILES: COc1ccc2cc3[n+](cc2c1OC(=O)c1ccccc1)CCc1cc2c(cc1-3)OCO2
- inhibition at 4.69 µM [22]: 37.2%

SMILES: COc1ccc2cc3[n+](cc2c1O)CCc1cc2c(cc1-3)OCO2 [BERBERRUBINE CHLORIDE]
- CC50 at 48 h [5]: 169000 nM
- EC50 [6]: 2800 nM
- selectivity ratio [7]: 60.4
- inhibition at 15.52 µM [23]: 77%
- inhibition [9]: 99%
